According to ChEMBL document CHEMBL2010753, “Free radical scavenging and antiproliferative properties of Biginelli adducts” (2012):
Values after ≈ are worked out from the molar mass of the structure shown. Active and inactive are the calls of the source. The calls are words filed in the database; no cut-off is given here.

Legend:
Format in all cases: functional
[1] = Antioxidant activity assessed as scavenging of DPPH at 160 uM after 30 mins by spectrophotometry
[2] = test system: U-251; test: Growth inhibition of human U251 cells after 48 hrs by sulforhodamine B assay; conditions: U-251, 48 h
[3] = test system: OVCAR-3; test: Growth inhibition of human OVCAR3 cells after 48 hrs by sulforhodamine B assay; conditions: OVCAR-3, 48 h
[4] = Growth inhibition of human NCI-ADR-RES cells after 48 hrs by sulforhodamine B assay
[5] = test system: PC-3; test: Growth inhibition of human PC3 cells after 48 hrs by sulforhodamine B assay; conditions: PC-3, 48 h
[6] = test system: 786-0; test: Growth inhibition of human 786-0 cells after 48 hrs by sulforhodamine B assay; conditions: 786-0, 48 h
[7] = test system: HT-29; test: Growth inhibition of human HT-29 cells after 48 hrs by sulforhodamine B assay; conditions: HT-29, 48 h
[8] = test system: NCI-H460; test: Growth inhibition of human NCI-H460 cells after 48 hrs by sulforhodamine B assay; conditions: NCI-H460, 48 h
[9] = Antioxidant activity assessed as concentration required for 50% DPPH scavenging activity after 30 mins by spectrophotometry
[10] = Antioxidant activity assessed as concentration required for 50% DPPH scavenging activity after 30 mins by spectrophotometry relative to monastrol
[11] = Antioxidant activity assessed as scavenging of DPPH at 20.3 uM up to 10 mins by spectrophotometry
Method in brief: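 Kinetic run: reaction medium with 10 nmol DPPH radicals in ethanol and compound at the stated concentration, DPPH scavenging followed over time up to 10 min. Three independent experiments, each in triplicate.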

[12] = Antioxidant activity assessed as scavenging of DPPH at 20.3 uM after 1 min by spectrophotometry relative to resveratrol
[13] = Antioxidant activity assessed as concentration required to scavenge 50% superoxide anions after 10 mins by spectrophotometry

| Compound | Activity [1] | GI50 [2] [µg/mL] | GI50 [3] [µg/mL] | GI50 [4] [µg/mL] | GI50 [5] [µg/mL] | GI50 [6] [µg/mL] | GI50 [7] [µg/mL] | GI50 [8] [µg/mL] | IC50 [9] [µM] | fold change (FC) [10] | Activity [11] [pmol] | fold change (FC) [12] | Activity [13] [µM] |
| --- | --- | --- | --- | --- | --- | --- | --- | --- | --- | --- | --- | --- | --- |
| CCOC(=O)C1=C(C)NC(=S)NC1c1ccc2c(c1)OCO2 (stereo not drawn) | inactive | 25.9 (≈ 80.8 µM) | 55.3 (≈ 173 µM) | 57.1 (≈ 178 µM) | 13.4 (≈ 41.8 µM) | 27 (≈ 84.3 µM) | 31.4 (≈ 98 µM) | 27 (≈ 84.3 µM) | – | – | – | – | – |
| CCOC(=O)C1=C(C)NC(=O)NC1C1CCCCC1 (stereo not drawn) | inactive | 142 (≈ 533 µM) | > 250 | > 250 | > 250 | > 250 | > 250 | > 250 | – | – | – | – | – |
| CCOC(=O)C1=C(C)NC(=S)NC1c1ccc(O)c(OC)c1 (stereo not drawn) | 65% | 88.3 (≈ 274 µM) | 11 (≈ 34.1 µM) | 59.7 (≈ 185 µM) | 72.6 (≈ 225 µM) | 30 (≈ 93.1 µM) | 34.9 (≈ 108 µM) | 180 (≈ 560 µM) | 104 | – | – | – | – |
| CCOC(=O)C1=C(C)NC(=O)NC1c1ccc(O)c(O)c1 (stereo not drawn) | Active | 0.25 (≈ 0.855 µM) | 1.6 (≈ 5.47 µM) | 2.1 (≈ 7.18 µM) | 18.2 (≈ 62.3 µM) | 20.7 (≈ 70.8 µM) | 37.8 (≈ 129 µM) | 34 (≈ 116 µM) | 20.3 | 37 | 488 | 2 | 33 |
| CCOC(=O)C1=C(C)NC(=S)N[C@H]1c1cccc(O)c1 [S-MENASTROL] | inactive | 24 (≈ 82.1 µM) | 14.4 (≈ 49.3 µM) | 22.2 (≈ 75.9 µM) | 5.6 (≈ 19.2 µM) | 4 (≈ 13.7 µM) | 29.6 (≈ 101 µM) | 10.6 (≈ 36.3 µM) | – | – | – | – | – |
| CCOC(=O)C1=C(C)NC(=S)NC1c1ccc(O)cc1 (stereo not drawn) | inactive | 77.2 (≈ 264 µM) | 37.7 (≈ 129 µM) | 83.6 (≈ 286 µM) | 47.6 (≈ 163 µM) | 27.5 (≈ 94.1 µM) | > 250 | > 250 | – | – | – | – | – |
| CCOC(=O)C1=C(C)NC(=S)NC1c1ccc(F)cc1 (stereo not drawn) | inactive | 28.3 (≈ 96.1 µM) | 24.7 (≈ 83.9 µM) | 26.1 (≈ 88.7 µM) | 1.7 (≈ 5.78 µM) | 24.5 (≈ 83.2 µM) | 26.5 (≈ 90 µM) | 14.2 (≈ 48.2 µM) | – | – | – | – | – |
| CCOC(=O)C1=C(C)NC(=S)NC1c1ccccc1 (stereo not drawn) | inactive | 26.6 (≈ 96.3 µM) | 27.7 (≈ 100 µM) | 27.4 (≈ 99.1 µM) | 42.2 (≈ 153 µM) | 27.7 (≈ 100 µM) | 29.8 (≈ 108 µM) | 28 (≈ 101 µM) | – | – | – | – | – |
| CCOC(=O)C1=C(C)NC(=S)NC1C1CCCCC1 (stereo not drawn) | inactive | 25.2 (≈ 89.2 µM) | 2.2 (≈ 7.79 µM) | 24.1 (≈ 85.3 µM) | 0.46 (≈ 1.63 µM) | 4.2 (≈ 14.9 µM) | 25.2 (≈ 89.2 µM) | 3.5 (≈ 12.4 µM) | – | – | – | – | – |
| CCOC(=O)C1=C(C)NC(=O)NC1c1ccccc1 (stereo not drawn) | inactive | > 250 | > 250 | > 250 | > 250 | > 250 | > 250 | 28.9 (≈ 111 µM) | – | – | – | – | – |
| CCOC(=O)C1=C(C)NC(=S)NC1c1cccc(OC)c1 (stereo not drawn) | inactive | 28.1 (≈ 91.7 µM) | 1.3 (≈ 4.24 µM) | 25.6 (≈ 83.6 µM) | 10.2 (≈ 33.3 µM) | 24.9 (≈ 81.3 µM) | 28.3 (≈ 92.4 µM) | 29.2 (≈ 95.3 µM) | – | – | – | – | – |
| CCOC(=O)C1=C(C)NC(=O)NC1c1ccc(O)c(OC)c1 (stereo not drawn) | 65% | 4.5 (≈ 14.7 µM) | 1.7 (≈ 5.55 µM) | 0.25 (≈ 0.816 µM) | 46.3 (≈ 151 µM) | 17.5 (≈ 57.1 µM) | 28.1 (≈ 91.7 µM) | 126 (≈ 410 µM) | 105 | – | – | – | – |
